This is an account of results in ChEMBL document CHEMBL1144223, “Design, synthesis, and docking studies of novel benzopyrone derivatives as H(1)-antihistaminic agents” (Bioorg Med Chem, 2008).

Structures are written as SMILES. pEC50: −log10 of the molar value. Structures can show the parent of a compound that is named as a salt.

Holding throughout (type): functional, tissue-based
For experiment [1], the target named is T1, Histamine H1 receptor (Cavia porcellus, UniProt P31389). The experiment can be described thus: Antagonist activity at histamine H1 receptor in guinea pig ileum assessed as inhibition of histamine-induced contractions at 0.1 mg/ml. A digest of the protocol: (§1)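 Isolated ileum from male guinea pigs (250–400 g), killed by a blow to the skull and cervical dislocation. Segments 2–3 cm long were tied to an aerating tube and an isotonic transducer. Cumulative histamine diphosphate was added every 2 min, from the threshold concentration up to the maximal response. Contraction height was expressed as % of the maximum with saline. EC50 and Emax were compared with saline (Student's t-test, n = 5 strips, mean ± SEM).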

Experiment [2] addresses Histamine H1 receptor (Cavia porcellus) (UniProt P31389). The experiment can be described thus: Antagonist activity at histamine H1 receptor in guinea pig ileum assessed as inhibition of histamine-induced contractions at 0.5 mg/ml relative to control. A digest of the protocol: as §1
The target is the same in experiment [3]. The experiment is described as follows: Antagonist activity at histamine H1 receptor in guinea pig ileum assessed as inhibition of histamine-induced contractions at 1.0 mg/ml relative to control. A digest of the protocol: as §1
Experiment [4] has the same target. The experiment can be described thus: Antagonist activity at histamine H1 receptor in guinea pig ileum assessed as inhibition of histamine-induced contractions at 0.1 mg/ml relative to control. A digest of the protocol:
as §1

The target of experiment [5] is T1, Histamine H1 receptor. The experiment can be described thus: Antagonist activity at histamine H1 receptor in guinea pig ileum assessed as inhibition of histamine-induced contractions at 1.0 mg/ml. A digest of the protocol:
as §1

Experiment [6] concerns the target T1, Histamine H1 receptor. The experiment can be described thus: Antagonist activity at histamine H1 receptor in guinea pig ileum assessed as inhibition of histamine-induced contractions at 0.5 mg/ml. A digest of the protocol:
as §1

The target of experiment [7] is Histamine H1 receptor (Cavia porcellus) (UniProt P31389). The experiment is described as follows: Antagonist activity at histamine H1 receptor in guinea pig ileum assessed as inhibition of histamine-induced contractions at 5 ug/ml relative to control. A digest of the protocol: as §1
In experiment [8] the target is T1, Histamine H1 receptor. The experiment is described as follows: Antagonist activity at histamine H1 receptor in guinea pig ileum assessed as inhibition of histamine-induced contractions at 5 ug/ml. A digest of the protocol:
as §1

Histamine H1 receptor (Cavia porcellus), sequence (P31389 whole entry): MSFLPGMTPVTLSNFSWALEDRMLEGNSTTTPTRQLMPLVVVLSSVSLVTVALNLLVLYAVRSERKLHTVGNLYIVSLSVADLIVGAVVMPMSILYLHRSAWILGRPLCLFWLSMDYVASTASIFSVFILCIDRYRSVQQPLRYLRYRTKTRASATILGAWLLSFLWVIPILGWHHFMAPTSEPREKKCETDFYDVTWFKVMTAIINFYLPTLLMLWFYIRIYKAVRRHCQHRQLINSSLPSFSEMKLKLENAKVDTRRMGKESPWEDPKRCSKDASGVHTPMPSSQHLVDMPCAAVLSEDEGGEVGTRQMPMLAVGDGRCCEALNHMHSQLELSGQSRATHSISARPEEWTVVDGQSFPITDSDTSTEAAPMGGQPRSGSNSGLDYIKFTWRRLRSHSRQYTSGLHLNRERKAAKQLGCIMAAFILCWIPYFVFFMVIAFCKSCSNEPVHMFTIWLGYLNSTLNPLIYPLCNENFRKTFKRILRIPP
T1 sequence (P31389 whole entry): as above

What is called pEC50 is the EC50 on a negative log10 scale, so that one unit is a factor of ten. For orientation: Emax means the maximal effect, on the per cent scale that the assay sets. Consider `CCN(CC)CC(O)COc1ccc2c(-c3ccccc3)cc(=O)oc2c1` (centres undefined), for which the negative logarithm of the EC50 (pEC50) at Histamine H1 receptor [1] is 7.79; at Histamine H1 receptor [5] it was 7.62; on Histamine H1 receptor [6], 7.76. Also, the Emax in experiment [2] turned out to be 95%; in experiment [3], 60%; in experiment [4], 100%.
Take `Cc1cc(=O)oc2ccc(OCC(O)CN3CCN(c4ccccc4)CC3)cc12` (centres undefined): the results for the negative logarithm of the EC50 (pEC50) at Histamine H1 receptor [1], at Histamine H1 receptor [5] and on Histamine H1 receptor [6] were 7.88, 7.67 and 7.80, respectively. Moreover, the Emax in experiment [2] amounted to 95%; in experiment [3], 60%; in experiment [4], 100%.
On to `CCN(CC)CC(O)COc1ccc2oc(=O)cc(C)c2c1` (centres undefined), for which the pEC50 is 7.77 on Histamine H1 receptor [1], 7.56 on Histamine H1 receptor [5] and 7.71 at Histamine H1 receptor [6]. Besides, the values for the Emax in experiment [2], in experiment [3] and in experiment [4] were 96%, 58% and 100%, respectively.
As for `O=c1cc(-c2ccccc2)c2ccc(OCC(O)CN3CCOCC3)cc2o1` (centres undefined), the negative-log EC50 (pEC50) was 7.84 at Histamine H1 receptor [1], 7.66 at Histamine H1 receptor [5] and 7.79 at Histamine H1 receptor [6]. The Emax in experiment [2] came out at 95%; in experiment [3], 58%; in experiment [4] it was 100%.
Turning to `O=c1cc(-c2ccccc2)c2ccc(OCC(O)CN3CCNCC3)cc2o1` (centres undefined), the pEC50 is 7.82 on Histamine H1 receptor [1], 7.65 on Histamine H1 receptor [5] and 7.78 on Histamine H1 receptor [6]. For the same compound, the Emax was determined as 100% in experiment [2], 53% in experiment [3] and 100% in experiment [4].
Turning to `COc1ccccc1N1CCN(CC(O)COc2ccc3oc(=O)cc(C)c3c2)CC1` (centres undefined), the pEC50 at Histamine H1 receptor [1] is 7.86; on Histamine H1 receptor [5], 7.70; at Histamine H1 receptor [6] it was 7.84. Besides, the values for the Emax in experiment [2], in experiment [3] and in experiment [4] were 96%, 58% and 100%, respectively.
On to `CCCNCC(O)COc1ccc2c(-c3ccccc3)cc(=O)oc2c1` (centres undefined), for which the pEC50 is 7.80 on Histamine H1 receptor [1], 7.62 at Histamine H1 receptor [5] and 7.75 on Histamine H1 receptor [6]. For the same compound, the Emax in experiment [2] amounted to 100%; in experiment [3], 53%; in experiment [4], 100%.
As to `Cc1cc(=O)oc2ccc(OCC(O)CN3CCCCC3)cc12` (centres undefined), the pEC50 at Histamine H1 receptor [1] was 7.76; on Histamine H1 receptor [5], 7.58; at Histamine H1 receptor [6], 7.69. The Emax in experiment [2] came to 98%; in experiment [3], 55%; in experiment [4] it was 100%.
`CN(C)CCC(c1ccccc1)c1ccccn1` (centres undefined) [PHENIRAMINE MALEATE]: the maximum response (Emax) in experiment [7] amounted to 78%. For the same compound, the pEC50 at Histamine H1 receptor [8] was 7.72.
Take `Cc1cc(=O)oc2ccc(OCC(O)CN3CCN(C)CC3)cc12` (centres undefined): the pEC50 on Histamine H1 receptor [1] was 7.76; on Histamine H1 receptor [5] it was 7.61; at Histamine H1 receptor [6], 7.74. In addition, the Emax in experiment [2] was found to be 98%; in experiment [3], 54%; in experiment [4] it was 100%.
Turning to `O=c1cc(-c2ccccc2)c2ccc(OCC(O)CN3CCN(c4ccccc4)CC3)cc2o1` (centres undefined), the pEC50 was 7.93 at Histamine H1 receptor [1], 7.74 at Histamine H1 receptor [5] and 7.86 at Histamine H1 receptor [6]. Also, the Emax in experiment [2] stood at 94%; in experiment [3], 54%; in experiment [4] it was 100%.
For the compound `O=c1cc(-c2ccccc2)c2ccc(OCC(O)CN3CCCCC3)cc2o1` (centres undefined), the pEC50 is 7.83 on Histamine H1 receptor [1], 7.63 on Histamine H1 receptor [5] and 7.80 on Histamine H1 receptor [6]. In addition, the Emax in experiment [2] worked out at 94%; in experiment [3] it was 60%; in experiment [4] it was 100%.
With `COc1ccccc1N1CCN(CC(O)COc2ccc3c(-c4ccccc4)cc(=O)oc3c2)CC1` (centres undefined), the pEC50 at Histamine H1 receptor [1] is 7.93; at Histamine H1 receptor [5], 7.74; on Histamine H1 receptor [6] it was 7.89. Moreover, the Emax in experiment [2] was 96%; in experiment [3] it was 52%; in experiment [4] it was 100%.
